The term pKb denotes the negative decadic logarithm of the Kb, by convention in mol/L. A word on the Ki: it is the dissociation constant of the complex between target and ligand, obtained from inhibition or displacement.

The target in experiment [1] is T1, Alpha-1A adrenergic receptor (Rattus norvegicus, UniProt P43140).
T1 sequence (P43140 whole entry): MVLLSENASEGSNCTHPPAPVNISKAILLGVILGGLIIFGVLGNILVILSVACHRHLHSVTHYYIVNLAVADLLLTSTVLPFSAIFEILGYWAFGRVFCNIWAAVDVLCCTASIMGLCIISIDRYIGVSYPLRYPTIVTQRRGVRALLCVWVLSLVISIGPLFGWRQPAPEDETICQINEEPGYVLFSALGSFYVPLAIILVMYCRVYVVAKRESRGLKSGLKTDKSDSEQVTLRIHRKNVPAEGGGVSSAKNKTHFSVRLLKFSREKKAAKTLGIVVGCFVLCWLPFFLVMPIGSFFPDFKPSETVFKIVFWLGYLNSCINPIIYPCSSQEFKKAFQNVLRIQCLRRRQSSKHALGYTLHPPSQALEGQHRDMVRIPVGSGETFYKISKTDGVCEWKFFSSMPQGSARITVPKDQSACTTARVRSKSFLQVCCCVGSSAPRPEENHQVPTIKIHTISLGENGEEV
Kind of experiment: (§1) Antagonist activity at alpha1A adrenergic receptor in Wistar rat prostatic rat vas deferens assessed as inhibition of noradrenaline-induced contraction preincubated for 30 mins followed by noradrenaline addition measured after 45 mins in presence of cocaine hydrochloride. The format is functional. As to conditions: read-out: pA2 (converted). A digest of the protocol:
(§2)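 Prostatic rat vas deferens, 2 cm portions, held at 0.35 g in Tyrode (pH 7.4, 37 °C, 95% O2/5% CO2). Cocaine 10 μM added 20 min before the agonist. Tissue equilibrated 45 min and primed twice with 10 μM noradrenaline. Isotonic cumulative noradrenaline curves were run before and after 30 min antagonist. pA2 came from Schild plots (≥3 concentrations); otherwise pKB (van Rossum). n ≥ 4.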

The species entered for experiment [2] is Homo sapiens. Kind of experiment: Selectivity ratio of compound effect for displacement of [3H]prazosin from human alpha1B adrenergic receptor expressed in CHO cell membranes to compound effect for displacement of [3H]prazosin from human alpha1D adrenergic receptor expressed in CHO cell membranes. The essentials: (§3)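 Ratio taken as the antilog of the difference between pKi values from [3H]prazosin displacement at human α1 subtypes expressed in CHO membranes.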
(In general: In a radioligand displacement assay an active substance lowers the binding of a labelled ligand.)

In experiment [3] the target is T2, Alpha-1A adrenergic receptor (Rattus norvegicus) (UniProt P43140).
T2 sequence (whole entry): T1 sequence (P43140 whole entry)
The description is as §1. The format is functional. A digest of the protocol: as §2

For experiment [4], the species on record is Homo sapiens. The experiment is described as follows: Selectivity ratio of compound effect for displacement of [3H]prazosin from human alpha1B adrenergic receptor expressed in CHO cell membranes to compound effect for displacement of [3H]prazosin from human alpha1A adrenergic receptor expressed in CHO cell membranes. The essentials:
as §3

Experiment [5] deals with T3, Alpha-1B adrenergic receptor (Homo sapiens, UniProt P35368).
T3 sequence (P35368 whole entry): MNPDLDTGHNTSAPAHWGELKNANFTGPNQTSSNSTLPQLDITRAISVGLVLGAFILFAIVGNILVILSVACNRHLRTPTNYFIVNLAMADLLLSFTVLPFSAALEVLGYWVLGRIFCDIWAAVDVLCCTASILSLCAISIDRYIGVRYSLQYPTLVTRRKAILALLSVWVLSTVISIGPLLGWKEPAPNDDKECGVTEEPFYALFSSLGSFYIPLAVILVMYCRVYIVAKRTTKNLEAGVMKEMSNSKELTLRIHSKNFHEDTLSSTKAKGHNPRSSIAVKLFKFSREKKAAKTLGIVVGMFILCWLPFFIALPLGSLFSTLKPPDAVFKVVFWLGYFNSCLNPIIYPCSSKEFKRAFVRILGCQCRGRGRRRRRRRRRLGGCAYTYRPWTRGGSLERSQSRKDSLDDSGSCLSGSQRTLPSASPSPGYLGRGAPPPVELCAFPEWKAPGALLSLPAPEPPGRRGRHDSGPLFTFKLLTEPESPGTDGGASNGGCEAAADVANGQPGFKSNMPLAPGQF
Kind of experiment: Displacement of [3H]prazosin from human alpha1B adrenergic receptor expressed in CHO cell membranes after 30 mins by rapid filtration method. The essentials:
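Membranes (30 μg protein) from CHO cells stably transfected with the human α1a, α1b or α1d receptor. Incubated 30 min at 25 °C in 50 mM Tris-HCl pH 7.4 with 0.1–0.4 nM [3H]prazosin and competitor 1 pM–10 μM. Nonspecific binding defined by 10 μM phentolamine. Stopped by rapid filtration through PEI-treated filters. IC50 converted to Ki by Cheng-Prusoff; pKi from 2–3 experiments in triplicate.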

Experiment [6] is filed under the species Homo sapiens. The experiment is described as follows: Selectivity ratio of compound effect for displacement of [3H]prazosin from human alpha1D adrenergic receptor expressed in CHO cell membranes to compound effect for displacement of [3H]prazosin from human alpha1A adrenergic receptor expressed in CHO cell membranes. A digest of the protocol:
as §3

In experiment [7] the target is T4, Alpha-1B adrenergic receptor (Rattus norvegicus, UniProt P15823).
T4 sequence (P15823 whole entry): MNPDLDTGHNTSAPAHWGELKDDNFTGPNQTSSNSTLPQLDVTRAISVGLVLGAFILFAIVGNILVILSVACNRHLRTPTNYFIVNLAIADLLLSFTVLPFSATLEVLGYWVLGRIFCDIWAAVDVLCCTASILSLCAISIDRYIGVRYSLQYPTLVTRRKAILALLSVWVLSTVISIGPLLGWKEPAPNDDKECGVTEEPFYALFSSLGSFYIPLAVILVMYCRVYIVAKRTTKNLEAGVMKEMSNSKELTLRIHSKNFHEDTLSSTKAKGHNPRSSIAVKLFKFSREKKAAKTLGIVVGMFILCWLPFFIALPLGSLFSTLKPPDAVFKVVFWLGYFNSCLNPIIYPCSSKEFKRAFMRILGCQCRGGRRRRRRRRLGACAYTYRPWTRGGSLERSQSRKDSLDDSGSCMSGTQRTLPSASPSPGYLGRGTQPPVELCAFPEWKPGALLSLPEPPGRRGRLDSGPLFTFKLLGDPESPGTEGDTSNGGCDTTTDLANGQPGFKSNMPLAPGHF
The experiment is described as follows: Antagonist activity at alpha1B adrenergic receptor in Wistar rat spleen assessed as inhibition of phenylephrine-induced contraction incubated for 30 mins in presence of beta-adrenoceptor blocker propranolol hydrochloride. The format is functional. The following applies: read-out: pA2 (converted). The essentials:
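Spleen bisected longitudinally into strips in Krebs with propranolol 4 μM, held at 1 g and equilibrated 2 h. Two isometric cumulative phenylephrine curves, each followed by 30 min washing. Third curve after 30 min vehicle or antagonist. Potency as pA2 (Schild) or pKB at one concentration (van Rossum). Responses as % of control maximum; n ≥ 4.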

For `COc1cc2nc(N3CCN(C(=O)C4COc5ccccc5O4)[C@H]4CCCC[C@H]43)nc(N)c2cc1OC` (single isomer, unassigned; (-)) [CYCLODOXAZOSIN], the Kb in experiment [1] was 200 nM.

For the molecule `COc1cc2nc(N3CCN(C(=O)C(C)(C)C)[C@H]4CCCC[C@H]43)nc(N)c2cc1OC`, the Selectivity ratio was determined as 8 in the experiment filed under Homo sapiens [2], 9 in the experiment listed under Homo sapiens [4] and 1 in the experiment filed under Homo sapiens [6]. In addition, the negative logarithm of the Kb (pKb) in experiment [3] worked out at 7.17. For the same molecule, affinity in experiment [5] was put at a Ki of 0.776 nM.

`COc1cc2nc(N3CCN(C(=O)Cc4ccc5ccccc5c4)[C@H]4CCCC[C@H]43)nc(N)c2cc1OC`: the Selectivity ratio was found to be 2 in the experiment listed under Homo sapiens [2], 14 in the experiment listed under Homo sapiens [4] and 8 in the experiment listed under Homo sapiens [6]. Besides, the pKb in experiment [3] stood at 6.56. Besides, the Ki in experiment [5] was 1.17 nM.

As for `COc1cc2nc(N3CCN(C(=O)OCc4ccccc4)[C@H]4CCCC[C@H]43)nc(N)c2cc1OC`, the Selectivity ratio is 11 in the experiment listed under Homo sapiens [2], 14 in the experiment filed under Homo sapiens [4] and 1 in the experiment filed under Homo sapiens [6]. The Kb in experiment [1] was 776 nM. The molecule further gave a Ki in experiment [5] of 0.38 nM.

For `COc1cc2nc(N3CCN(C(C)=O)[C@H]4CCCC[C@H]43)nc(N)c2cc1OC`, the values for the Kb in experiment [7] and in experiment [1] were 3.02 nM and 3020 nM, respectively. Besides, the Selectivity ratio stood at 12 in the experiment filed under Homo sapiens [2], 25 in the experiment listed under Homo sapiens [4] and 2 in the experiment listed under Homo sapiens [6]. In experiment [5], this molecule gave a Ki of 9.12 nM.

Take `COc1cc2nc(N3CCN(C(=O)COc4c(OC)cccc4C(C)C)[C@H]4CCCC[C@H]43)nc(N)c2cc1OC`: the Kb in experiment [7] was 191 nM; in experiment [1] it was 151 nM. Also, the Selectivity ratio amounted to 3 in the experiment filed under Homo sapiens [2], 6 in the experiment listed under Homo sapiens [4] and 2 in the experiment listed under Homo sapiens [6]. The affinity in experiment [5] corresponds to a Ki of 0.151 nM.

Regarding `CCCN(CCC)c1nc(N2CCN(C(=O)c3ccco3)[C@H]3CCCC[C@H]32)nc2cc(OC)c(OC)cc12`, the Selectivity ratio amounted to 17 in the experiment listed under Homo sapiens [2], 74 in the experiment filed under Homo sapiens [4] and 4 in the experiment filed under Homo sapiens [6]. Further, the pKb in experiment [3] was determined as 5.89. In experiment [5], this molecule had a Ki of 0.302 nM.

`CCCCCC(=O)N1CCN(c2nc(N)c3cc(OC)c(OC)cc3n2)[C@@H]2CCCC[C@@H]21`: the Selectivity ratio amounted to 4 in the experiment filed under Homo sapiens [2], 6 in the experiment listed under Homo sapiens [4] and 2 in the experiment listed under Homo sapiens [6]. In addition, the pKb in experiment [3] came out at 7.06. The same molecule gave a Ki in experiment [5] of 0.912 nM.

Consider `COc1cc2nc(N3CCN(C(=O)OCc4ccccc4)[C@@H]4CCCC[C@@H]43)nc(N)c2cc1OC`, for which the Kb in experiment [7] is 1.82 nM; in experiment [1], 16.2 nM. Also, the Selectivity ratio was found to be 0.2 in the experiment listed under Homo sapiens [2], 3 in the experiment filed under Homo sapiens [4] and 13 in the experiment filed under Homo sapiens [6]. Besides, in experiment [5], affinity was put at a Ki of 0.191 nM.

Take `COc1cc2nc(N3CCN(C(C)=O)[C@@H]4CCCC[C@@H]43)nc(N)c2cc1OC`: the Kb in experiment [7] was 0.617 nM; in experiment [1], 44.7 nM. Moreover, the Selectivity ratio was determined as 0.2 in the experiment listed under Homo sapiens [2], 12 in the experiment listed under Homo sapiens [4] and 60 in the experiment filed under Homo sapiens [6]. In experiment [5], this molecule had a Ki of 0.741 nM.

As to `CCCN(CCC)c1nc(N2CCN(C(=O)c3ccco3)[C@@H]3CCCC[C@@H]32)nc2cc(OC)c(OC)cc12`, the Selectivity ratio stood at 0.5 in the experiment listed under Homo sapiens [2], 15 in the experiment filed under Homo sapiens [4] and 29 in the experiment listed under Homo sapiens [6]. Also, the pKb in experiment [3] was determined as 7.02. For the same molecule, the affinity in experiment [5] corresponds to a Ki of 0.129 nM.
